Series [1] concerns U87-malignant glioma (ATCC-HTB-14). The experiment in a line: MTT assay, cytotoxicity against U87-malignant glioma cells. Format: cell-based, human. As to conditions: Homo sapiens, Glioma cell; for viability at 10 µM / viability at 40 µM / viability at 80 µM / viability at 100 µM / viability at 150 µM: read-out: % cell viability U87; for IC50: read-out: IC50 (μM ± SEM U87). The essentials:
(§1)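 Cells grown in DMEM (4.5 g/L glucose, 10% FBS, 1% penicillin/streptomycin) at 37 °C, 5% CO₂. Seeded at 1 × 10³ cells/well and left 24 h to adhere. Test compound added at 10, 40, 80, 100 or 150 μM for 48 h (text also states MTT added 24 h post-dosing). MTT in PBS added for 3 h, formazan dissolved in DMSO for 30 min, OD read at 550 nm, % viability calculated from absorbance.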
(Tetrazolium assays rely on reduction of a dye to a coloured formazan, in cell work by metabolically active cells.)

Series [2] is described as follows: MTT assay, cytotoxicity against normal HEK293 cells. It counts as cell-based, human. The note with it: human, HEK293 cells. The essentials: as §1

For orientation: viability means a read-out of living cells in per cent, often relative to untreated cells. By IC50 is commonly meant the point on the concentration scale where inhibition reaches its midpoint. Turning to `CC(C)Cc1ccc(C(C)C(=O)NN=Cc2ccc(OCC(=O)NN=Cc3ccccc3O)cc2)cc1` (stereo not drawn) [5r, N′-(4-(2-(2-(2-Hydroxybenzylidene)hydrazinyl)-2-oxoethoxy)benzylidene)-2-(4-isobutylphenyl)propanehydrazide], in series [1], the viability at 10 µM stood at 109%, the viability at 40 µM was 81.4%, the viability at 80 µM came to 72.8% and the viability at 100 µM amounted to 45.5%. In series [1], the viability at 150 µM came out at 40.6% and the IC50 was found to be 43.66 ± 0.04 µM. In series [2], the viability at 48 h, 10 μM turned out to be 39%; the viability at 48 h, 40 μM came to 33.6%; the viability at 48 h, 80 μM was determined as 32%; the viability at 48 h, 100 μM is 26.1%. The viability at 48 h, 150 μM in series [2] was 25.1%.

Consider `CC(C)Cc1ccc(C(C)C(=O)NN=Cc2ccc(OCC(=O)NN=Cc3cccc4ccccc34)cc2)cc1` (stereo not drawn) [5t, 2-(4-Isobutylphenyl)-N′-(4-(2-(2-(naphthalen-1-ylmethylene)hydrazinyl)-2-oxoethoxy)benzylidene)propanehydrazide], for which, in series [1], the viability at 10 µM came to 179%, the viability at 40 µM amounted to 169%, the viability at 80 µM is 155% and the viability at 100 µM is 146%. Also, in series [1], the viability at 150 µM came to 140% and the IC50 was 86.74 ± 0.26 µM. Moreover, in series [2], the viability at 48 h, 10 μM came to 68.7%; the viability at 48 h, 40 μM is 58.9%; the viability at 48 h, 80 μM is 51%; the viability at 48 h, 100 μM is 47.3%. Besides, the viability at 48 h, 150 μM in series [2] was 43%.

Turning to `CC(C)Cc1ccc(C(C)C(=O)NN=Cc2ccc(OCC(=O)NN=Cc3ccc(F)cc3)cc2)cc1` (stereo not drawn) [5q, N′-(4-(2-(2-(4-Fluorobenzylidene)hydrazinyl)-2-oxoethoxy)benzylidene)-2-(4-isobutylphenyl)propanehydrazide], in series [1], the viability at 10 µM is 183%, the viability at 40 µM worked out at 84%, the viability at 80 µM amounted to 81.7% and the viability at 100 µM was 48.5%. Also, in series [1], the viability at 150 µM worked out at 40.5% and the concentration for half-maximal inhibition (IC50) stood at 46 ± 0.08 µM. In series [2], the viability at 48 h, 10 μM was found to be 27.5%; the viability at 48 h, 40 μM came out at 25.4%; the viability at 48 h, 80 μM was 19.9%; the viability at 48 h, 100 μM came to 19.7%. In series [2], the viability at 48 h, 150 μM amounted to 17.8%.

Take `COc1ccc(C=NNC(=O)COc2ccc(C=NNC(=O)C(C)c3ccc(CC(C)C)cc3)cc2)cc1O` (stereo not drawn) [5n, N′-(4-(2-(2-(3-Hydroxy-4-methoxybenzylidene)hydrazinyl)-2-oxoethoxy)benzylidene)-2-(4-isobutylphenyl)propanehydrazide]: in series [1], the viability at 10 µM came out at 165%, the viability at 40 µM stood at 85.3%, the viability at 80 µM turned out to be 61.1% and the viability at 100 µM came to 42.7%. Also, in series [1], the viability at 150 µM is 33.2% and the half-inhibitory concentration (IC50) was determined as 40.18 ± 0.07 µM. In addition, in series [2], the viability at 48 h, 10 μM turned out to be 38.1%; the viability at 48 h, 40 μM worked out at 28%; the viability at 48 h, 80 μM amounted to 24.8%; the viability at 48 h, 100 μM is 16.9%. Moreover, the viability at 48 h, 150 μM in series [2] was found to be 12.6%.

Regarding `CC(C)Cc1ccc(C(C)C(=O)NN=Cc2ccc(OCC(=O)NN=Cc3ccc(Br)cc3F)cc2)cc1` (stereo not drawn) [5j, N′-(4-(2-(2-(4-Bromo-2-fluorobenzylidene)hydrazinyl)-2-oxoethoxy)benzylidene)-2-(4-isobutylphenyl)propanehydrazide], in series [1], the viability at 10 µM was 187%, the viability at 40 µM was 128%, the viability at 80 µM was 94.2% and the viability at 100 µM is 93.1%. In series [1], the viability at 150 µM is 78.6% and the IC50 is 43.71 ± 0.07 µM. Besides, in series [2], the viability at 48 h, 10 μM came to 44.5%; the viability at 48 h, 40 μM stood at 40.1%; the viability at 48 h, 80 μM came to 38.4%; the viability at 48 h, 100 μM is 36.8%. Moreover, the viability at 48 h, 150 μM in series [2] stood at 26.3%.

On to `COc1ccc(C=NNC(=O)COc2ccc(C=NNC(=O)C(C)c3ccc(CC(C)C)cc3)cc2)cc1OC` (stereo not drawn) [5l, N′-(4-(2-(2-(3,4-Dimethoxybenzylidene)hydrazinyl)-2-oxoethoxy)benzylidene)-2-(4-isobutylphenyl)propanehydrazide], for which, in series [1], the viability at 10 µM is 97%, the viability at 40 µM stood at 88.4%, the viability at 80 µM worked out at 84.9% and the viability at 100 µM came to 84.2%. In addition, in series [1], the viability at 150 µM is 79.7% and the IC50 turned out to be 72.83 ± 0.06 µM. In series [2], the viability at 48 h, 10 μM is 30.5%; the viability at 48 h, 40 μM was 28.1%; the viability at 48 h, 80 μM came to 25.9%; the viability at 48 h, 100 μM turned out to be 24.9%. The viability at 48 h, 150 μM in series [2] came to 24.2%.

With `COc1cccc(C=NNC(=O)COc2ccc(C=NNC(=O)C(C)c3ccc(CC(C)C)cc3)cc2)c1` (stereo not drawn) [5p, 2-(4-Isobutylphenyl)-N′-(4-(2-(2-(3-methoxybenzylidene)hydrazinyl)-2-oxoethoxy)benzylidene)propanehydrazide], in series [1], the viability at 10 µM came to 151%, the viability at 40 µM came to 122%, the viability at 80 µM came to 93.7% and the viability at 100 µM was found to be 93.7%. For the same compound, in series [1], the viability at 150 µM came to 93.5% and the IC50 is 90.68 ± 0.13 µM. Also, in series [2], the viability at 48 h, 10 μM amounted to 49.9%; the viability at 48 h, 40 μM is 49.4%; the viability at 48 h, 80 μM worked out at 49.2%; the viability at 48 h, 100 μM was 48.1%. Besides, in series [2], the viability at 48 h, 150 μM came out at 39.3%.

As for `CC(C)Cc1ccc(C(C)C(=O)NN=Cc2ccc(OCC(=O)NN=Cc3ccc(Cl)cc3Cl)cc2)cc1` (stereo not drawn) [5h, N′-(4-(2-(2-(2,4-Dichlorobenzylidene)hydrazinyl)-2-oxoethoxy)benzylidene)-2-(4-isobutylphenyl)propanehydrazide], in series [1], the viability at 10 µM amounted to 50.2%, the viability at 40 µM is 50.1%, the viability at 80 µM was 48.8% and the viability at 100 µM came out at 46%. Moreover, in series [1], the viability at 150 µM amounted to 43.6% and the concentration for half-maximal inhibition (IC50) is 120.1 ± 0.13 µM. Besides, in series [2], the viability at 48 h, 10 μM turned out to be 84.1%; the viability at 48 h, 40 μM was 79.5%; the viability at 48 h, 80 μM was 69.1%; the viability at 48 h, 100 μM is 68.3%. Besides, the viability at 48 h, 150 μM in series [2] is 67.1%.

With `CC(C)Cc1ccc(C(C)C(=O)NN=Cc2ccc(OCC(=O)NN=Cc3cc(Br)c(O)c(Br)c3)cc2)cc1` (stereo not drawn) [5i, N′-(4-(2-(2-(3,5-Dibromo-4-hydroxybenzylidene)hydrazinyl)-2-oxoethoxy)benzylidene)-2-(4-isobutylphenyl)propanehydrazide], in series [1], the viability at 10 µM turned out to be 40.3%, the viability at 40 µM turned out to be 36.9%, the viability at 80 µM was found to be 31.4% and the viability at 100 µM amounted to 29.9%. Also, in series [1], the viability at 150 µM worked out at 24.4% and the half-inhibitory concentration (IC50) was determined as 38.32 ± 0.1 µM. Also, in series [2], the viability at 48 h, 10 μM was found to be 67.6%; the viability at 48 h, 40 μM was determined as 57.4%; the viability at 48 h, 80 μM was 55.7%; the viability at 48 h, 100 μM stood at 49.9%. Also, the viability at 48 h, 150 μM in series [2] stood at 43.8%.

Values taken from PMC10764114 (ACS Omega, 2023).
